Screening data from PubChem.
Hsp70 activator: Hsp70 transcriptional activators, primary screen, cell-based, HeLa, Hsp70 promoter luciferase, luminescence, 10 µM; AID 1203, 2008; activation, % at 10 µM; HeLa Hsp70 promoter luciferase reporter; scaled: vehicle 0, proteasome-inhibitor control 100%; 200,000 tested, 0.04% active;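 active means activation above the mean across all tested compounds plus 3 SD, cutoff set per campaign, cut at about 5.5% in these data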;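 further: 100% = MG132 at 30 µM as the positive control and 0% = DMSO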
EP2 mod: EP2 receptor modulators, cAMP readout, primary screen, cell-based, HTRF cAMP, PGE2 stimulation. Prostaglandin E2 receptor EP2 subtype (Homo sapiens), P43116. EP2-expressing cells, cAMP HTRF FRET, PGE2 co-stimulation. induction, % at 25 µM. 260,000 tested, 0.83% active. AID 940, 2007;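 active means compounds whose cAMP rise, as percent of the full-agonist control response, exceeds 60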;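 further: rat C6 glioma line stably carrying human EP2 under a CMV promoter; the protocol text gives 20 µM as final concentration; 100% = response of wells given 1 µM PGE2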
Target sequence (P43116 whole entry, looked up): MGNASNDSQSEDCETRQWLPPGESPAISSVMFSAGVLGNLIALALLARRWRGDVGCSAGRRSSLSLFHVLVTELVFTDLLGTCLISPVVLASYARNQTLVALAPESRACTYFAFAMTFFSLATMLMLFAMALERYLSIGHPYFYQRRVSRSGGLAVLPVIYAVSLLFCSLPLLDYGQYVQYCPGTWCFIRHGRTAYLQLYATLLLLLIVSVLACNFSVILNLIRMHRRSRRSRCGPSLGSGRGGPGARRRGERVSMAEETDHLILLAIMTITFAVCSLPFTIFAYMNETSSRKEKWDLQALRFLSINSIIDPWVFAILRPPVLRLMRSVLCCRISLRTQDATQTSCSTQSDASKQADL
PGE2 EP2 inh: human EP2 receptor antagonists, primary screen, TR-FRET cAMP, C6 glioma cells. inhibition, % at 25 µM. Prostaglandin E2 receptor EP2 subtype (Homo sapiens), P43116. 260,000 tested, 0.52% active. AID 1422, 2008. C6 glioma cells expressing human EP2; cells stimulated with saturating PGE2;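 active means percent inhibition above 40 after rounding to a whole number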;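 further: rat C6 glioma host cells with rolipram phosphodiesterase inhibitor present; the protocol text gives 20 µM as final concentration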
Dynein transport: inhibitors of GR-EGFP nuclear translocation, primary screen, dynein cargo transport inhibitor project, imaging, high-content, 3617.4 mouse cells; test concentration mostly 20 µM; stimulated with dexamethasone, 1 µM; hits give low values; z-score, hits read low; AID 1381, 2008; 220,000 tested, 0.47% active;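 active means plate z-score of nuclear minus cytoplasmic receptor signal below a set negative limit, without overly bright fluorescence or cell loss, cut at about -3.5 in these data, passing the limit was not always enough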;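 further: z-score of nuclear minus cytoplasmic ring GR-EGFP intensity difference per well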
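medium = tetracycline-free induction medium containing charcoal-stripped FBS | also added = 1.0 µM final dexamethasone stimulus | schedule = 48 h induction, 1 h compound, 30 min dex at 37 °C | technique = fixed, Hoechst-stained cells imaged at 10x for EGFP | measure = GR-EGFP nuclear translocation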
Active calls of the source: *; · = no result shown; ! = a repeat was not active. This is a sample that favours compounds with a hit; in the whole collection about 1.7% have one here.

SMILES	Hsp70 activator	EP2 mod	PGE2 EP2 inh	Dynein transport
Cc1cccc(NC(=S)N(Cc2ccco2)Cc2cc3cccc(C)c3[nH]c2=O)c1	·	38	11	·
CCOC(=O)CSc1nc2ccccc2c(=O)n1CC1CCCC1	0	62*	8	-0.98
COc1cccc(OC)c1OCCCSc1nc(C)cc(=O)[nH]1	0	9	7	-1.3
CN1CCN(CN2C(=O)[C@H]3[C@H]4C=C[C@@H]([C@@H]3C2=O)[C@H]2[C@@H]3C(=O)N(CN5CCN(C)CC5)C(=O)[C@@H]3[C@@H]42)CC1	·	8	53*	·
COc1ccc(/C=C/C(=O)c2ccc(O)cc2)cc1COc1ccc(F)cc1	0	43	4	-0.0039
COCc1nnc(NC(=O)CCCOc2ccc(OC)cc2)s1	·	4	10	·
CC(C)c1nnc(NC(=O)C2CCN(c3nc4ccccc4n3C)CC2)s1	·	-213	7	·
Cc1ccc(NC(=O)/C(=C/c2ccco2)c2ccccc2)c(C)c1	0	65*	5	-0.82
O=C1NN(c2ccc(Cl)c(Cl)c2)C(=O)/C1=C/c1cccc(OC(=O)c2cccs2)c1	0	-7	9	-3.8*
Cc1ccc(Sc2cc(NCCCO)c([N+](=O)[O-])c3nonc23)cc1	·	0	7	0.68
CC(C)N1CCN(Cc2ccc(Sc3nncn3C)o2)CC1CCO (configuration not stated)	·	66*	7	-0.49
COc1ccc(-c2nc(N)c3ncn([C@H]4O[C@H](CO)[C@@H](O)[C@@H]4O)c3n2)cc1	·	11	52*	·
COc1cc(/C=C2/C(=O)NN(c3ccc(Cl)cc3)C2=O)ccc1OC(=O)c1ccco1	0	-70	13	-0.27
COc1cccc(/C=N/NC(=O)c2ccc(COc3ccc(Cl)cc3Cl)o2)c1	0	-35	18	0.095
CCSc1nc(-c2ccccc2)c(C#N)c(=O)[nH]1	0	45	50*	0.46
CCC(C)(C)n1nnnc1C(c1ccc(C(F)(F)F)cc1)N1CCC(C)CC1 (configuration not stated)	·	77*	4	·
O=C(CN1CCC(n2cnc3cccnc32)CC1)Nc1ccc2c(c1)OCO2	·	26	·	·
Cn1nc([N+](=O)[O-])nc1Sc1ccccn1	·	-7	8	·
Cc1cc2cc3c(cc2n2c(=O)n(CC(=O)NC4CCCCC4)nc12)OCO3	·	-27	·	·
O=C(COc1ccc2ccccc2c1)NNC(=O)Cc1cccc2ccccc12	0	-17	5	-0.25
CCC(C)(C)NC(=O)C(c1ccccn1)N(C(=O)c1csnn1)c1cccc(C)c1C (configuration not stated)	·	-6	7	·
COc1ccc(CN(C(=O)c2ccco2)c2ccc(C)c(C)c2)cc1	0	65*	7	0.53
CN(C)/C=C/c1onc(-c2c(Cl)cccc2Cl)c1C#N	0	3	0	0.83
Nc1nc(SCC2CCCCC2[N+](=O)[O-])c2[nH]cnc2n1 (configuration not stated)	·	-7	16	·
O=c1c2c(-c3cccs3)csc2[nH]c(=S)n1-c1ccccc1	0	-1	66*	0.99
SMILES	Hsp70 activator	EP2 mod	PGE2 EP2 inh	Dynein transport
CCc1cc(C(=O)OC)c(NC(=O)C2CC(=O)NN2Cc2ccccc2)s1 (configuration not stated)	0	63*	7	-0.33
COC(=O)c1cccc(S(=O)(=O)N(Cc2cccs2)Cc2cc3cc(OC)ccc3[nH]c2=O)c1	·	-88	46*	·
COc1ccc2nc3sc(C(=O)Nc4ccc5c(c4)OCCO5)c(N)c3cc2c1	·	-2	18	·
CCc1ccc2[nH]c(=O)c(CN(CCO)C(=S)NCc3ccco3)cc2c1	·	1	12	·
Cc1cc(NC(=O)/C=C/C(=O)O)nc(C)n1	·	31	14	·
O=C1C=CC(=O)N1CCCCCCN1C(=O)C=CC1=O	0	-1	135*	-4*
O=C(/C=C/c1cccs1)c1cc(Br)ccc1OC(=O)N1CCOCC1	0	45	26	-4.9*
CC(=O)Nc1c(C(=O)O)[nH]c2ccc(F)cc12	·	-6	10	·
O=C(CN1CCC(O)(c2cccnc2)CC1)NCC1CC1	·	-9	·	·
CCOC(=O)Nc1cccc(C(=O)O)c1	0	13	9	-0.21
CCC(=O)N(Cc1cccnc1)Cc1cc2cc3c(cc2[nH]c1=O)OCCO3	·	8	3	·
CCOC(=O)CSc1nc2c(C)cccc2cc1CC	·	73*	10	·
CC1CCN(c2nc3c(c(=O)[nH]2)CN(Cc2cc(F)ccc2F)CC3)CC1	·	-35	5	·
CCCCN(CCCC)C(=O)c1sc2nc(N3CCOCC3)c3c(c2c1N)CCCC3	·	87*	10	-0.11
Clc1ccc2[nH]c3c(N4CCC5(CC4)OCCO5)ncnc3c2c1	0	-60	46*	-0.017
CCOC(=O)C1CCCN(Cc2c(Cl)cccc2Cl)C1 (configuration not stated)	0	61*	1	0.18
Cc1cc(SCC(=O)O)nc2ccccc12	0	-11	5	-0.35
CC(C)(C)NC(=O)CSc1nc2ccccc2n1CC(=O)N1CCCC1	·	6	6	·
O=C(c1ccc(Cl)cc1)N1CCn2c1nc1ccccc12	0	-14	97*	0.11
CCOc1ccc2c(ccc(/C=C/c3cc(C)c4cccnc4c3O)[n+]2C)c1	·	50	52*	·
COc1ccccc1N1CC(C(=O)OCC(=O)c2ccc(Cl)cc2)CC1=O (configuration not stated)	·	-23	10	·
O=C1C(=O)N(CCOCCO)C(c2cccnc2)/C1=C(/O)c1ccc(Cl)cc1 (configuration not stated)	·	13	10	·
CCOC(=O)c1sc(Nc2ccccc2)nc1C	0	39	12	-1.3
Nc1cc2nsnc2cc1Br	0	-201	138*	-0.27
CCc1cc2ccccc2nc1SCC(=O)NCCc1ccc(OC)c(OC)c1	·	61*	15	·
SMILES	Hsp70 activator	EP2 mod	PGE2 EP2 inh	Dynein transport
COc1cc(NC(=O)c2c(OC)cccc2OC)ccc1NC(=O)c1ccco1	·	-55	5	·
NC1=N[C@@H](c2ccc(Cl)cc2)N(c2ccc(S(N)(=O)=O)cc2)C(N)=N1	·	0	47*	·
Cc1[nH]nc2c1C(c1ccc(-c3ccccc3C#N)o1)C(C#N)=C(N)O2 (configuration not stated)	0	-33	63*	-0.96
CCN1/C(=C/c2ccc3cc(C)cc(C)c3[n+]2CC)Sc2cc(C)ccc21	0	-49	110*	6.9
Cc1ccc(S(=O)(=O)/N=C2/C=C(Sc3ncn[nH]3)C(=O)c3ccccc32)cc1	0	-70	126*	-3.7*
CCN(CC)c1ccc(/C=c2/sc3nnc(-c4ccccc4C)n3c2=O)cc1	0	12	48*	-1.8
Cc1cccc(NC(=O)COc2ccc(S(=O)(=O)N3CCCC3)cc2)c1C	·	1	15	·
